ChEMBL document CHEMBL2331469, “Discovery and Preliminary SAR of Arylpiperazines as Novel, Brainpenetrant Antiprion Compounds” (ACS Med Chem Lett, 2013)

Columns and labels:
N2a-cl3 = assay: Antiprion activity against sheep RML prion protein-infected in mouse ScN2a-cl3 cells assessed as reduction of PrPSc level after 5 days by ELISA relative to control; format: cell-based; parameters: concentration or dose not given beside the values; conditions: Ovis aries, dose or concentration not given here
[1] = Antiprion activity against sheep RML prion protein-infected in mouse ScN2a-cl3 cells assessed as reduction of PrPSc level after 5 days by ELISA; format: cell-based; conditions: Ovis aries, N2a-cl3, 120 h
How it was run: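 RML prion-infected murine neuroblastoma ScN2a-cl3 cells. PrPSc levels were measured by ELISA, and EC50 was derived from 3 tests. Cell viability was run alongside each EC50 measurement in the same cells using calcein-AM fluorescence, to exclude cytotoxicity.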

[2] = Cytotoxicity against mouse ScN2a-cl3 cells assessed as cell viability after 5 days by calcein cell viability assay; format: cell-based; conditions: n2a-cl3, 120 h, read-out: LC50 (the source's name)
How it was run: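 Viability of RML prion-infected ScN2a-cl3 cells was read with the fluorescent probe calcein-AM. It was run alongside each PrPSc ELISA EC50 measurement to rule out cytotoxicity, and LC50 was derived from 3 tests.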

Liver microsomes = assay: Metabolic stability in human liver microsomes assessed as half life by LC-MS analysis; format: ADME, Microsome
Liver = assay: Metabolic stability in mouse liver microsomes assessed as half life by LC-MS analysis; format: ADME, Microsome
[3] = AUC (0 to 6 hrs) in wild type FVB mouse plasma at 10 mg/kg, po by LC-MS analysis; format: ADME, organism-based; parameters: time < 6 hr, dose 10 mg/kg, route oral
Plasma = assay: (§1) Cmax in wild type FVB mouse plasma at 10 mg/kg, po by LC-MS analysis; format: ADME, organism-based; parameters: dose 10 mg/kg, route oral; conditions: in vivo
Brain = assay: (§2) AUC (0 to 6 hrs) in wild type FVB mouse brain at 10 mg/kg, po by LC-MS analysis; format: ADME, organism-based; parameters: time < 6 hr, dose 10 mg/kg, route oral; conditions: in vivo, 6 h
[4] = Cmax in wild type FVB mouse brain at 10 mg/kg, po by LC-MS analysis; format: ADME, organism-based; parameters: dose 10 mg/kg, route oral
[5] = as §1; format: ADME, organism-based; parameters: dose 10 mg/kg, route oral; conditions: FVB, plasma
[6] = as §2; format: ADME, organism-based; parameters: time < 6 hr, dose 10 mg/kg, route oral; conditions: FVB, brain

Row | SMILES | inhibition (N2a-cl3) | EC50 [1] | other results
1 | COc1ccc(N2CCN(Cc3cccs3)CC2)cc1 | 16% | – | –
2 | Fc1ccc(N2CCN(Cc3cccnc3)CC2)cc1 | 27% | > 32 µM | –
3 | c1cncc(CN2CCN(c3ccc(-c4ncco4)cc3)CC2)c1 | – | > 10 µM | CC50 [2]: > 10 µM
4 | COc1ccc(N2CCN(Cc3cccnc3)CC2)cc1 | 10% | > 32 µM | –
5 | Cc1ccc(CN2CCN(c3ccc(-c4ncco4)cc3)CC2)o1 | – | > 10 µM | CC50 [2]: > 10 µM
6 | Clc1ccc(N2CCN(Cc3cccnc3)CC2)cc1 | 0% | – | –
7 | CC(=O)c1ccc(N2CCN(Cc3ccc(C)o3)CC2)cc1 | 78% | 4.62 µM | –
8 | c1cncc(CN2CCN(c3ccc(-c4nc5ccccc5s4)cc3)CC2)c1 | – | 0.4 µM | t1/2 (Liver microsomes): 34.3 min; t1/2 (Liver): 17.3 min; AUC(0-t) at 6 h [3]: 2.7 µM·h; Cmax (Plasma): 600 nM; AUC (Brain): 14.4 µM·h; Cmax [4]: 3000 nM; CC50 [2]: > 10 µM
9 | Fc1ccccc1N1CCN(Cc2cccnc2)CC1 | – | > 32 µM | –
10 | CC(=O)c1ccc(N2CCN(Cc3ccccc3)CC2)cc1 | 94% | 0.71 µM | –
11 | Cc1ccc(CN2CCN(c3ccc(-c4nc5ccccc5o4)cc3)CC2)o1 | – | 3.3 µM | CC50 [2]: > 10 µM
12 | Clc1cccc(N2CCN(Cc3ccco3)CC2)c1 | 6% | – | –
13 | c1csc(CN2CCN(c3ccc(-c4ncco4)cc3)CC2)c1 | – | > 10 µM | CC50 [2]: > 10 µM
14 | COc1ccc(N2CCN(Cc3ccc(Br)o3)CC2)cc1 | 6% | – | –
15 | CC(=O)c1ccc(N2CCN(Cc3cccs3)CC2)cc1 | 91% | 1.95 µM | –
16 | c1cncc(CN2CCN(c3ccc(-c4nc5ccccc5o4)cc3)CC2)c1 | – | 0.3 µM | t1/2 (Liver microsomes): 50.2 min; t1/2 (Liver): 9.2 min; AUC(0-t) at 6 h [3]: 4.2 µM·h; Cmax [5]: 900 nM; AUC (Brain): 14.2 µM·h; Cmax [4]: 3600 nM; CC50 [2]: > 10 µM
17 | COc1ccc(CN2CCN(c3ccc(-c4nc5ccccc5o4)cc3)CC2)cn1 | – | 1.1 µM | t1/2 (Liver microsomes): > 60 min; t1/2 (Liver): 25.2 min; AUC(0-t) at 6 h [3]: 1.1 µM·h; Cmax [5]: 700 nM; AUC(0-t) at 6 h [6]: 3 µM·h; Cmax [4]: 1600 nM; CC50 [2]: > 10 µM
18 | Fc1ccc(CN2CCN(c3ccc(-c4nc5ccccc5o4)cc3)CC2)cn1 | – | 0.4 µM | t1/2 (Liver microsomes): 43.6 min; t1/2 (Liver): 7.3 min; AUC(0-t) at 6 h [3]: 1.2 µM·h; AUC (Brain): 1.3 µM·h; Cmax [4]: 400 nM; CC50 [2]: > 10 µM

Row | SMILES | inhibition (N2a-cl3) | EC50 [1] | other results
19 | Clc1ccc(N2CCN(Cc3ccccc3)CC2)cc1 | 6% | – | –
20 | CC(=O)c1ccc(N2CCN(Cc3sccc3C)CC2)cc1 | 78% | – | –
21 | Clc1cccc(N2CCN(Cc3cc(Br)cs3)CC2)c1 | 34% | – | –
22 | Clc1ccc(N2CCN(Cc3ccco3)CC2)cc1 | 13% | – | –
23 | COc1ccc(N2CCN(Cc3ccccc3)CC2)cc1 | 7% | – | –
24 | Clc1cccc(N2CCN(Cc3cccnc3)CC2)c1 | 4% | > 32 µM | –
25 | COc1ccccc1N1CCN(Cc2cccnc2)CC1 | – | > 32 µM | –
26 | c1csc(CN2CCN(c3ccc(-c4nc5ccccc5o4)cc3)CC2)c1 | – | 4.2 µM | CC50 [2]: > 10 µM
27 | Clc1ccc(N2CCN(Cc3ccc(Br)s3)CC2)cc1 | 12% | – | –
28 | Fc1ccc(N2CCN(Cc3ccccc3)CC2)cc1 | 7% | – | –
29 | Cc1ccc(CN2CCN(c3ccc(-c4nc5ccccc5o4)cc3)CC2)cn1 | – | > 10 µM | CC50 [2]: > 10 µM
30 | CC(=O)c1ccc(N2CCN(Cc3cccnc3)CC2)cc1 | 73% | – | –
31 | c1ccc(N2CCN(Cc3cccnc3)CC2)cc1 | 4% | – | –
32 | COc1cccc(N2CCN(Cc3cccnc3)CC2)c1 | – | > 32 µM | –
33 | c1ccc(CN2CCN(c3ccccc3)CC2)cc1 | 5% | – | –
34 | Clc1cccc(N2CCN(Cc3ccccc3)CC2)c1 | 7% | – | –
35 | CC(=O)c1ccc(N2CCN(Cc3ccco3)CC2)cc1 | 96% | – | –
